Results on 17 molecules are retold here after ChEMBL document CHEMBL4041475, “Novel 2-arylazoimidazole derivatives as inhibitors of Trypanosoma cruzi proliferation: Synthesis and evaluation of their biological activity” (Eur J Med Chem, 2017).

Data set [1] relates to Trypanosoma cruzi. The data set can be described thus: Trypanocidal activity against Trypanosoma cruzi TCC epimastigotes at 1 to 15 uM supplemented with fresh medium containing compound every 9 to 10 days by haemocytometric method. It counts as functional. The method in brief:
(§1)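 TCC strain epimastigotes grown at 28 °C in Diamond medium with haemin and 10% FBS. Seeded at 10×10⁶/mL in duplicate with 1, 5, 10 or 15 μM compound, alongside untreated cultures. Counted daily in a haemocytometer. Every ~9–10 days, re-diluted to 5×10⁶/mL in fresh compound-containing medium to start a new round.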

The test system of data set [2] is Trypanosoma cruzi. The data set can be described thus: Trypanocidal activity against Trypanosoma cruzi TCC epimastigotes assessed as maximal parasite density at 1 to 15 uM supplemented with fresh medium containing compound every 9 to 10 days measured on third week by haemocytometric method. Type of data set: functional. The method in brief:
as §1

Data set [3] relates to Trypanosoma cruzi. The data set can be described thus: Trypanocidal activity against Trypanosoma cruzi RA tripamastigote bloodstream forms infected in Balb/c mouse assessed as reduction in parasitaemia at 100 mg/kg, po administered on day 9 post infection for 5 consecutive days measured on day 35 post infection relative to control. Type of data set: functional. Also on record: scale not given: the % may be the effect or the level left. The method in brief:
(§2)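 Balb/c males, 6–8 weeks, groups of six, infected i.p. with 100 RA strain bloodstream trypomastigotes. Oral dosing for 5 consecutive days once parasites were circulating, in 0.1 M PBS pH 7.2, with vehicle as negative control. Tail-vein blood (5 μl) diluted 1:10 in NH₄Cl/Tris lysis buffer and counted in a haemocytometer every other day.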

The test system of data set [4] is Trypanosoma cruzi. The experiment in a line: Trypanocidal activity against Trypanosoma cruzi RA tripamastigote bloodstream forms infected in Balb/c mouse assessed as mouse survival at 100 mg/kg, po administered on day 9 post infection for 5 consecutive days measured daily during compound dosing up to 45 days post infection. Type of data set: functional. The method in brief: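 Male Balb/c mice (6–8 weeks, groups of six) were infected intraperitoneally with 100 bloodstream trypomastigotes harvested from CF1 mice. Oral dosing at 100 mg/kg/day for five consecutive days began once circulating parasites were confirmed microscopically, on day 9 p.i. Drugs were suspended in 0.1 M PBS (pH 7.2), prepared fresh daily; vehicle served as negative control. Mortality was recorded daily to 45 days p.i.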

Data set [5] can be described thus: Cytotoxicity against mouse RAW cells assessed as reduction in cell viability after 24 hrs by MTT assay. Type of data set: cell-based. The method in brief:
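RAW cells, 1x10⁵ per well, exposed to 125–1000 μM compound for 24 h at 37 °C, 5% CO₂; MTT added at 1.5 mg/mL final for 4 h, formazan dissolved in 1% SDS/0.01 M HCl, absorbance at 540 nm. CC50 obtained by linear regression of log OD against log concentration. Run in duplicate.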
(Tetrazolium assays rely on reduction of a dye to a coloured formazan, in cell work by metabolically active cells.)

Data set [6] relates to Trypanosoma cruzi. The experiment in a line: Trypanocidal activity against Trypanosoma cruzi TCC epimastigotes assessed as effect on parasite motility at 1 to 15 uM supplemented with fresh medium containing compound every 9 to 10 days measured on third week. Type of data set: functional. The method in brief: as §1
Data set [7] relates to Trypanosoma cruzi. The data set can be described thus: Trypanocidal activity against Trypanosoma cruzi TCC epimastigotes assessed as parasite duplication time at 1 to 15 uM supplemented with fresh medium containing compound every 9 to 10 days measured on third week. Type of data set: functional. The method in brief:
as §1

The test system of data set [8] is Trypanosoma cruzi. The experiment in a line: Trypanocidal activity against Trypanosoma cruzi RA tripamastigote bloodstream forms infected in Balb/c mouse assessed as reduction in circulating parasite level in acute phase at 100 mg/kg, po administered on day 9 post infection for 5 consecutive days. It counts as functional, organism-based. The essentials: as §2

The test system of data set [9] is Trypanosoma cruzi. The data set can be described thus: Trypanocidal activity against Trypanosoma cruzi TCC epimastigotes assessed as effect on parasite viability at 1 to 15 uM supplemented with fresh medium containing compound every 9 to 10 days measured on third week by maximal parasite density. It counts as functional. The essentials:
as §1

The test system of data set [10] is Trypanosoma cruzi. The experiment in a line: Trypanocidal activity against Trypanosoma cruzi RA tripamastigote bloodstream forms isolated from infected CF1 mouse blood after 24 hrs by haemocytometric method. Type of data set: functional. The method in brief:
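RA strain bloodstream trypomastigotes taken from CF1 mouse blood at parasitaemia peak (day 5 p.i.) and diluted in medium to 1.5×10⁶/ml. Exposed in duplicate to 125–1000 μM compound at 4 °C for 24 h. Viable parasites counted in a haemocytometer; % lysis computed against untreated control. IC50 obtained from log %L against log concentration.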

In data set [11] the test system is Trypanosoma cruzi. The data set can be described thus: Trypanocidal activity against Trypanosoma cruzi TCC epimastigotes assessed as maximal parasite density at 15 uM measured after 9 to 10 days by haemocytometric method (reference value: 45 10^6/ml). It counts as functional. The method in brief: as §1
The test system of data set [12] is Trypanosoma cruzi. The experiment in a line: Trypanocidal activity against Trypanosoma cruzi TCC epimastigotes assessed as parasite duplication time at 15 uM measured after 9 to 10 days (reference value: 2 day). It counts as functional. The method in brief:
as §1

Setting [13] is: in the assay text read “day 18 post infection relative” for “day 35 post infection relative”.

pIC50: −log10 of the molar value. The source made the active and inactive calls. No cut-off for these calls is given here.

With `O=C(Cn1ccnc1/N=N/c1ccc(Cl)cc1)N1CCCC1`, the outcome in the data set with Trypanosoma cruzi [1] was inactive.

As for `O=C(Cn1ccnc1/N=N/c1ccc([N+](=O)[O-])cc1)N1CCCC1`, the result in the data set with Trypanosoma cruzi [1] was inactive.

On to `O=C(Cn1ccnc1/N=N/c1ccc(Cl)cc1)N1CCCCC1`, for which the result with Trypanosoma cruzi [1] was inactive.

A word on the CC50: it is the concentration that lowers cell viability or growth by half. For orientation: pIC50 means −log10 of the IC50, conventionally taken in molar units. For the molecule `O=C(Cn1ccnc1/N=N/c1ccc(C(F)(F)F)cc1)N1CCCCC1`, the Activity was 5 - 6 ×10⁶ /ml in the data set on Trypanosoma cruzi [2] and 60% in the data set on Trypanosoma cruzi [3] (setting [13]). In addition, the survival at 100 mg/kg with Trypanosoma cruzi [4] was found to be 67%. Further, the CC50 at 24 h in [5] worked out at 415 µM. The result in the data set on Trypanosoma cruzi [6], in the data set with Trypanosoma cruzi [8] and in the data set with Trypanosoma cruzi [9] was Active. Also, in the data set on Trypanosoma cruzi [7], the Time fell in the range of 9 to 12 days. The pIC50 with Trypanosoma cruzi [10] is 2.97.

Regarding `O=C(Cn1ccnc1/N=N/c1ccc([N+](=O)[O-])cc1)N1CCCCC1`, the Activity in the data set on Trypanosoma cruzi [11] is reported as 20 ×10⁶ /ml; in the data set on Trypanosoma cruzi [2] it was 5 - 6 ×10⁶ /ml; with Trypanosoma cruzi [3] (setting [13]) it was 71%. Besides, in the data set with Trypanosoma cruzi [4], the survival at 100 mg/kg stood at 67%. In addition, the CC50 at 24 h in data set [5] is 206 µM. In addition, the Time in the data set on Trypanosoma cruzi [12] was 4 days; with Trypanosoma cruzi [7] it was 9 to 12 days. Also, the outcome in the data set on Trypanosoma cruzi [6], with Trypanosoma cruzi [8] and in the data set with Trypanosoma cruzi [9] was Active. The pIC50 in the data set with Trypanosoma cruzi [10] was 3.19.

As for `O=C(Cn1ccnc1/N=N/c1ccc(C(F)(F)F)cc1)N1CCOCC1`, the result with Trypanosoma cruzi [1] was inactive.

As to `O=C(Cn1ccnc1/N=N/c1ccc(Cl)c(Cl)c1)N1CCCC1`, the result with Trypanosoma cruzi [1] was inactive.

`CN(C)c1ccc(C(=C2C=CC(=[N+](C)C)C=C2)c2ccc(N(C)C)cc2)cc1` [GENTIAN VIOLET] had a pIC50 with Trypanosoma cruzi [10] of 5.55.

As for `COc1ccc(/N=N/c2nccn2CC(=O)N2CCOCC2)c([N+](=O)[O-])c1`, in the data set on Trypanosoma cruzi [1], the result was inactive.

Take `COc1ccc(/N=N/c2nccn2CC(=O)NC2CCCCC2)c([N+](=O)[O-])c1`: the outcome in the data set with Trypanosoma cruzi [1] was inactive.

On to `O=C(Cn1ccnc1/N=N/c1ccc([N+](=O)[O-])cc1)N1CCOCC1`, for which the result with Trypanosoma cruzi [1] was inactive.

For the molecule `NC(CCCCNC(=O)Cn1ccnc1/N=N/c1ccc([N+](=O)[O-])cc1)C(=O)O` (configuration not stated), the result in the data set on Trypanosoma cruzi [1] was inactive.

With `O=C(Cn1ccnc1/N=N/c1ccc(C(F)(F)F)cc1)N1CCCC1`, in the data set on Trypanosoma cruzi [1], the outcome was inactive.

As to `COc1ccc(/N=N/c2nccn2CC(=O)N2CCCCC2)c([N+](=O)[O-])c1`, in the data set with Trypanosoma cruzi [1], the result was inactive.

Take `O=C(Cn1ccnc1[N+](=O)[O-])NCc1ccccc1` [BENZNIDAZOLE]: the Activity with Trypanosoma cruzi [11] is on record as 25 ×10⁶ /ml. For the same molecule, the outcome with Trypanosoma cruzi [2], with Trypanosoma cruzi [3], in the data set with Trypanosoma cruzi [6], with Trypanosoma cruzi [7] and in the data set on Trypanosoma cruzi [9] was Active. The survival at 100 mg/kg with Trypanosoma cruzi [4] was 100%. For the same molecule, the Time with Trypanosoma cruzi [12] turned out to be 3 days.

As for `O=C(Cn1ccnc1/N=N/c1ccc([N+](=O)[O-])cc1)NC1CCCCC1`, the result with Trypanosoma cruzi [1] was inactive.

Consider `O=C(Cn1ccnc1/N=N/c1ccc(C(F)(F)F)cc1)NC1CCCCC1`, for which the outcome in the data set on Trypanosoma cruzi [1] was inactive.
